What was measured:
[1] = Antiplatelet activity against ADP-induced human platelet in platelet rich plasma assessed as inhibition of platelet aggregation at 10 uM preincubated for 2 mins followed by ADP stimulation and measured for 5 mins by aggregometry relative to control; assay type: functional; conditions: 7 min
Procedure, shortened: (§1)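 Human whole blood anticoagulated with 3.8% sodium citrate (1:9 v/v); PRP by centrifugation at 300 rpm for 20 min at room temperature, PPP at 900 rpm for 10 min. Compound in DMSO (final under 0.5%) added to PRP, 2 min at 37 °C, then ADP 10 μM. Aggregometer stirred at 900 rpm, 37 °C, calibrated with PRP and PPP, read 5 min (Born). Inhibition from maximal trace height versus DMSO vehicle.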

[2] = Antiplatelet activity against ADP-induced human platelet in platelet rich plasma assessed as inhibition of platelet aggregation preincubated for 2 mins followed by ADP stimulation and measured for 5 mins by aggregometry; assay type: functional, cell-based; procedure, shortened: as §1
[3] = Antiplatelet activity against ADP-induced human platelet in platelet rich plasma assessed as inhibition of platelet aggregation at 3 uM preincubated for 2 mins followed by ADP stimulation and measured for 5 mins by aggregometry relative to control; assay type: functional; conditions: 7 min; procedure, shortened: as §1
[4] = Toxicity in mouse assessed as bleeding time at 5 mg/kg, po administered via gavage measured after 1 hr by bleeding tail test (reference value: 5.2 mins); assay type: organism-based; conditions: in vivo
Mus musculus [5] = experiment: Antiplatelet activity against ADP-induced platelet aggregation in mouse assessed as inhibition of platelet aggregation at 2.5 mg/kg, iv measured after 1 hr by turbidimetric method relative to control; assay type: functional
Procedure, shortened: (§2)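 Male mice of about 20 g received compound iv (2.5 mg/kg) or orally (5 mg/kg). After 1 h, blood was drawn from the abdominal aorta into 3.8% citrate. PRP was obtained at 1000 rpm for 7 min, adjusted with PPP to about 2 × 10^6 platelets/mL and incubated 10 min at 37 °C. ADP final 5 μM; turbidimetric aggregation read, PRP as zero and PPP as 100%.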

Mus musculus [6] = experiment: Antiplatelet activity against ADP-induced platelet aggregation in mouse assessed as inhibition of platelet aggregation at 5 mg/kg, po measured after 1 hr by turbidimetric method relative to control; assay type: functional; procedure, shortened: as §2
[7] = Toxicity in mouse assessed as blood loss at 5 mg/kg, po administered via gavage measured after 1 hr by bleeding tail test (reference value: 34.92 uL); assay type: organism-based; conditions: in vivo
P2Y purinoceptor 12 = P2Y purinoceptor 12 (Homo sapiens, UniProt Q9H244); experiment: Inhibition of P2Y12 receptor in human platelet assessed as reduction in ADP-induced VASP phosphorylation by flow cytometry; assay type: functional, cell-based
Chain of P2Y purinoceptor 12 (Q9H244 whole entry): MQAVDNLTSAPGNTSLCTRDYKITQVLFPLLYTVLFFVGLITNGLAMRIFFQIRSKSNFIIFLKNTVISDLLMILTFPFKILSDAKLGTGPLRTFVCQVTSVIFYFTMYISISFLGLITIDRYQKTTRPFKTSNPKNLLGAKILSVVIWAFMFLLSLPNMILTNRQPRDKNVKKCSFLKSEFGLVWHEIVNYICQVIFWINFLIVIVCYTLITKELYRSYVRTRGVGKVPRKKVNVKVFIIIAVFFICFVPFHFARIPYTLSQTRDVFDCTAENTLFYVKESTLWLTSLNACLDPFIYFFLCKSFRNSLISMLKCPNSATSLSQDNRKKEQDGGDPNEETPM

SMILES	inhibition at 10 µM [1] [%]	other results
CCCSc1nc(NCCc2cccc(F)c2)c2nnn([C@@H]3C[C@H](O)[C@@H](O)[C@H]3O)c2n1	68.3	–
CCCSc1nc(NC2CCCCC2)c2nnn([C@@H]3C[C@H](OCCO)[C@@H](O)[C@H]3O)c2n1	5.3	–
CCCSc1nc(NCC)c2nnn([C@@H]3C[C@H](OCCO)[C@@H](O)[C@H]3O)c2n1	21.4	IC50 [2]: 4.89 µM
CCCSc1nc(NCCc2ccc(O)cc2)c2nnn([C@@H]3C[C@H](O)[C@@H](O)[C@H]3O)c2n1	76.8	–
CCCSc1nc(NC2CCCC2)c2nnn([C@@H]3C[C@H](OCCO)[C@@H](O)[C@H]3O)c2n1	8.1	–
CCCNc1nc(SCCC)nc2c1nnn2[C@@H]1C[C@H](O)[C@@H](O)[C@H]1O	68.6	–
CCCSc1nc(NCC(C)C)c2nnn([C@@H]3C[C@H](OCCO)[C@@H](O)[C@H]3O)c2n1	7.8	–
CCCCNc1nc(SCCC)nc2c1nnn2[C@@H]1C[C@H](OCCO)[C@@H](O)[C@H]1O	40.8	IC50 [2]: 3.16 µM
CCCSc1nc(NCCCO)c2nnn([C@@H]3C[C@H](OCCO)[C@@H](O)[C@H]3O)c2n1	13.9	–
CCCSc1nc(N/N=C/c2cccc([N+](=O)[O-])c2)c2nnn([C@@H]3C[C@H](OCCO)[C@@H](O)[C@H]3O)c2n1	95.5	inhibition at 3 µM [3]: 77.3%
CCCSc1nc(NCCO)c2nnn([C@@H]3C[C@H](OCCO)[C@@H](O)[C@H]3O)c2n1	15.2	–
CCCSc1nc(N/N=C/c2ccc([N+](=O)[O-])cc2)c2nnn([C@@H]3C[C@H](OCCO)[C@@H](O)[C@H]3O)c2n1	90.9	inhibition at 3 µM [3]: 70.9%
CCCSc1nc(N/N=C/c2cccc(O)c2)c2nnn([C@@H]3C[C@H](OCCO)[C@@H](O)[C@H]3O)c2n1	100	IC50 [2]: 0.58 µM; inhibition at 3 µM [3]: 85.4%
CCCSc1nc(N/N=C/c2ccc(F)c(F)c2)c2nnn([C@@H]3C[C@H](OCCO)[C@@H](O)[C@H]3O)c2n1	85.4	inhibition at 3 µM [3]: 46.3%
CCCSc1nc(NCCO)c2nnn([C@@H]3C[C@H](O)[C@@H](O)[C@H]3O)c2n1	69.4	–
CCCSc1nc(NCCc2ccccc2)c2nnn([C@@H]3C[C@H](O)[C@@H](O)[C@H]3O)c2n1	33.4	–
CCCSc1nc(NCCCc2ccccc2)c2nnn([C@@H]3C[C@H](O)[C@@H](O)[C@H]3O)c2n1	29.3	–
CCCSc1nc(NCCCO)c2nnn([C@@H]3C[C@H](O)[C@@H](O)[C@H]3O)c2n1	70.3	IC50 [2]: 1.78 µM
CCCCNc1nc(SCCC)nc2c1nnn2[C@@H]1C[C@H](O)[C@@H](O)[C@H]1O	85.4	–
CCCSc1nc(N[C@@H]2C[C@H]2c2ccc(F)c(F)c2)c2nnn([C@@H]3C[C@H](OCCO)[C@@H](O)[C@H]3O)c2n1 [TICAGRELOR]	92.7	Time [4]: > 20 min; inhibition in vivo at 2.5 mg/kg (Mus musculus [5]): 52.2%; IC50 [2]: 0.74 µM; inhibition in vivo at 5 mg/kg (Mus musculus [6]): 69.4%; Activity [7]: 73.25 µL; IC50 (P2Y purinoceptor 12): 0.039 µM; inhibition at 3 µM [3]: 78.6%
